Experimental data from ChEMBL document CHEMBL3813633, “2-Aryl-8-aza-3-deazaadenosine analogues of 5'-O-[N-(salicyl)sulfamoyl]adenosine: Nucleoside antibiotics that block siderophore biosynthesis in Mycobacterium tuberculosis” (Bioorg Med Chem, 2016).
In brackets after ≈: the same amount, converted by molar mass. Activity calls are given as the source filed them. The rule behind the calls is not given here.

Legend:
[1] = system: Mycobacterium tuberculosis; assay: Antibacterial activity against Mycobacterium tuberculosis H37Rv under iron-deficient condition after 10 to 14 days by broth microdilution method; assay type: functional
Procedure, shortened: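 M. tuberculosis H37Rv broth microdilution in iron-deficient GAST (GAS medium without ferric ammonium citrate, pH 6.6). Compounds were added from DMSO stocks, with isoniazid as positive control and DMSO as negative control. Initial density was 10^4–10^5 cells/assay at 37 °C. Growth was read as OD620 at 10–14 days, when controls reached OD620 0.2–0.3. MIC was determined in triplicate.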

[2] = system: Mycobacterium tuberculosis; assay: Antibacterial activity against Mycobacterium tuberculosis H37Rv at 50 uM under iron-replete condition after 10 to 14 days by broth microdilution method; assay type: functional, organism-based

| Compound | MIC [1] [µM] | Activity [2] |
| --- | --- | --- |
| COc1ccc2cc(-c3cc4c(nnn4[C@@H]4O[C@H](COS(=O)(=O)NC(=O)c5ccccc5O)[C@@H](O)[C@H]4O)c(N)n3)ccc2c1 | 19 (≈ 11.8 µg/mL) | inactive |
| Cc1ccc(-c2cc3c(nnn3[C@@H]3O[C@H](COS(=O)(=O)NC(=O)c4ccccc4O)[C@@H](O)[C@H]3O)c(N)n2)cc1 | 25 (≈ 13.9 µg/mL) | inactive |
| Nc1nc(-c2ccc(C(F)(F)F)cc2)cc2c1nnn2[C@@H]1O[C@H](COS(=O)(=O)NC(=O)c2ccccc2O)[C@@H](O)[C@H]1O | > 50 | inactive |
| Nc1nc(-c2ccc(F)cc2)cc2c1nnn2[C@@H]1O[C@H](COS(=O)(=O)NC(=O)c2ccccc2O)[C@@H](O)[C@H]1O | 19 (≈ 10.6 µg/mL) | inactive |
| Nc1nc(-c2ccccc2)cc2c1nnn2[C@@H]1O[C@H](COS(=O)(=O)NC(=O)c2ccccc2O)[C@@H](O)[C@H]1O | 25 (≈ 13.6 µg/mL) | inactive |
| Nc1nc(-c2ccc3ccccc3c2)cc2c1nnn2[C@@H]1O[C@H](COS(=O)(=O)NC(=O)c2ccccc2O)[C@@H](O)[C@H]1O | 12.5 (≈ 7.41 µg/mL) | inactive |
